Tests used:
Rattus norvegicus = species on record: Rattus norvegicus; experiment: Minimum effect dose required to reduce the number of alveolor cyst load in rat Pneumocystis carinii pneumonia assay; assay type: functional
Procedure, shortened: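 Immunosuppressed Sprague-Dawley rats with confirmed infection (5 per dose level) were dosed subcutaneously, 0.15 and 0.60 mg/kg twice daily for 4 days. On day 5, lungs were homogenized and cysts counted microscopically in a known amount of homogenate. MED90 is the dose giving ≥90% cyst reduction versus vehicle sham controls.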

Mus musculus = species on record: Mus musculus; experiment: Minimum effect dose required to reduce the number of colony forming units in per gram kidney of mice after being challenged, by tail vein injection, with 5 X l0e4 cells of Candida albicans (MY 1055); assay type: functional
Procedure, shortened: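 DBA/2 mice (5 per dose level) were infected intravenously and dosed ip with vehicle sham or 1.5, 3.0 or 6.0 mg/kg twice daily for 4 days. On day 7 post-infection, kidneys were cultured on SDA (35 °C, 24 h) and CFU/g counted. MED99 is the dose giving ≥99% CFU/g reduction versus vehicle sham.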

Fungi [1] = experiment: Minimum fungicidal concentration against Candida tropicalis MY 1012; assay type: functional, organism-based
Procedure, shortened: (§1)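 Clinical isolates in yeast nitrogen base with 1% dextrose, inoculated with about 5×10^3 CFU per well. Drug was tested by 2-fold serial dilution from 128 to 0.06 µg/mL, with growth for 24 h at 35 °C. 1.5-µL aliquots were then spotted onto Sabouraud dextrose agar and incubated at 35 °C for 24 h. MFC was the lowest concentration giving fewer than five colonies per spot. Duplicate determinations.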

Fungi [2] = experiment: Minimum fungicidal concentration against Candida pseudotropicalis MY 1100; assay type: functional, organism-based
Procedure, shortened: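 Clinical isolates were inoculated at about 5×10^3 CFU into yeast nitrogen base with 1% dextrose, with drug in 2-fold dilutions from 128 to 0.06 µg/mL, and grown 24 h at 35 °C. Then 1.5 µL aliquots were spotted on Sabouraud dextrose agar and held 24 h at 35 °C. MFC is the lowest concentration giving fewer than five colonies per spot, from duplicate determinations.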

Fungi [3] = experiment: Minimum fungicidal concentration against Candida albicans MY 1055; assay type: functional, organism-based; procedure, shortened: as §1
Homo sapiens = species on record: Homo sapiens; experiment: Hemolytic potential was determined as the minimum lytic concentration against human red blood cells; assay type: functional, cell-based
Procedure, shortened: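 Compounds were serially diluted in water containing 10% DMSO and added to whole human blood, then incubated 2 h at 37 °C. Red cell lysis was scored visually, and the lowest lytic concentration was recorded.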

[4] = Inhibitory activity against glucan synthesis; assay type: functional
Fungi [5] = experiment: Minimum fungicidal concentration against Candida albicans MY 1028; assay type: functional, organism-based; procedure, shortened: as §1
Fungi [6] = experiment: Minimum fungicidal concentration against Candida parapsilosis MY 1010; assay type: functional, organism-based; procedure, shortened: as §1

Structure (SMILES) | MED90 (Rattus norvegicus) [mg/kg] | MED99 (Mus musculus) [mg/kg] | Concentration (Fungi [1]) [µg/mL] | Concentration (Fungi [2]) [µg/mL] | Concentration (Fungi [3]) [µg/mL] | Concentration (Homo sapiens) [µg/mL] | IC50 [4] [µM] | Concentration (Fungi [5]) [µg/mL] | Concentration (Fungi [6]) [µg/mL]
CCC(C)CC(C)CCCCCCCCC(=O)N[C@H]1C[C@@H](O)[C@@H](O)NC(=O)[C@@H]2[C@@H](O)CCN2C(=O)[C@H]([C@@H](O)CC(N)=O)NC(=O)[C@H]([C@H](O)[C@@H](O)c2ccc(OC(=O)CCCC(=O)O)cc2)NC(=O)[C@@H]2C[C@@H](O)CN2C(=O)[C@H]([C@@H](C)O)NC1=O (stereo not given in full) | 0.6 | 6 |  |  |  |  |  |  | 
CCC(C)CC(C)CCCCCCCCC(=O)N[C@H]1C[C@@H](O)[C@@H](O)NC(=O)[C@@H]2[C@@H](O)CCN2C(=O)[C@H]([C@@H](O)CC(N)=O)NC(=O)[C@H]([C@H](O)[C@@H](O)c2ccc(OC(=O)CCCC(=O)O)cc2)NC(=O)[C@@H]2C[C@@H](O)CN2C(=O)[C@H]([C@H](C)O)NC1=O (stereo not given in full) |  |  | 0.5 | 2 | 0.5 | > 400 | 1 | 0.5 | 
CCC(C)CC(C)CCCCCCCCC(=O)N[C@H]1C[C@@H](O)[C@@H](O)NC(=O)[C@@H]2[C@@H](O)CCN2C(=O)[C@H]([C@@H](O)CC(N)=O)NC(=O)[C@H]([C@H](O)[C@@H](O)c2ccc(OC(=O)CCN)cc2)NC(=O)[C@@H]2C[C@@H](O)CN2C(=O)[C@H]([C@H](C)O)NC1=O (stereo not given in full) |  |  | 0.5 |  | 1 | 100 | 0.2 | 1 | 16
CCC(C)CC(C)CCCCCCCCC(=O)N[C@H]1C[C@@H](O)[C@@H](O)NC(=O)[C@@H]2[C@@H](O)CCN2C(=O)[C@H]([C@@H](O)CC(N)=O)NC(=O)[C@H]([C@H](O)[C@@H](O)c2ccc(OC(=O)OCCN(C)C)cc2)NC(=O)[C@@H]2C[C@@H](O)CN2C(=O)[C@H]([C@H](C)O)NC1=O (stereo not given in full) |  |  | 0.125 | 1 | 0.25 | 50 | 0.1 | 0.125 | 2
CCC(C)CC(C)CCCCCCCCC(=O)N[C@H]1C[C@@H](O)[C@@H](O)NC(=O)[C@@H]2[C@@H](O)CCN2C(=O)[C@H]([C@@H](O)CC(N)=O)NC(=O)[C@H]([C@H](O)[C@@H](O)c2ccc(O)cc2)NC(=O)[C@@H]2C[C@@H](O)CN2C(=O)[C@H]([C@@H](C)O)NC1=O (stereo not given in full) | 0.15 | 3 |  |  |  |  |  |  | 
CCC(C)CC(C)CCCCCCCCC(=O)N[C@H]1C[C@@H](O)[C@@H](O)NC(=O)[C@@H]2[C@@H](O)CCN2C(=O)[C@H]([C@@H](O)CC(N)=O)NC(=O)[C@H]([C@H](O)[C@@H](O)c2ccc(OC(=O)CN)cc2)NC(=O)[C@@H]2C[C@@H](O)CN2C(=O)[C@H]([C@@H](C)O)NC1=O.Cl (stereo not given in full) | 0.6 | 3 |  |  |  |  |  |  | 
CCC(C)CC(C)CCCCCCCCC(=O)N[C@H]1C[C@@H](O)[C@@H](O)NC(=O)[C@@H]2[C@@H](O)CCN2C(=O)[C@H]([C@@H](O)CC(N)=O)NC(=O)[C@H]([C@H](O)[C@@H](O)c2ccc(OC(=O)NCC(=O)O)cc2)NC(=O)[C@@H]2C[C@@H](O)CN2C(=O)[C@H]([C@H](C)O)NC1=O (stereo not given in full) |  |  | 8 | 32 | 4 | > 400 | > 10 | 4 | 
CCC(C)CC(C)CCCCCCCCC(=O)N[C@H]1C[C@@H](O)[C@@H](O)NC(=O)[C@@H]2[C@@H](O)CCN2C(=O)[C@H]([C@@H](O)CC(N)=O)NC(=O)[C@H]([C@H](O)[C@@H](O)c2ccc(OC(=O)NCC(=O)O)cc2)NC(=O)[C@@H]2C[C@@H](O)CN2C(=O)[C@H]([C@@H](C)O)NC1=O (stereo not given in full) | > 0.3 | > 6 |  |  |  |  |  |  | 
CCC(C)CC(C)CCCCCCCCC(=O)N[C@H]1C[C@@H](O)[C@@H](O)NC(=O)[C@@H]2[C@@H](O)CCN2C(=O)[C@H]([C@@H](O)CC(N)=O)NC(=O)[C@H]([C@H](O)[C@@H](O)c2ccc(OC(=O)NCCC(=O)O)cc2)NC(=O)[C@@H]2C[C@@H](O)CN2C(=O)[C@H]([C@H](C)O)NC1=O (stereo not given in full) |  |  | 128 |  | 128 | > 400 | > 10 | 128 | > 128
CCC(C)CC(C)CCCCCCCCC(=O)N[C@H]1C[C@@H](O)[C@@H](O)NC(=O)[C@@H]2[C@@H](O)CCN2C(=O)[C@H]([C@@H](O)CC(N)=O)NC(=O)[C@H]([C@H](O)[C@@H](O)c2ccc(OC(=O)NCCN(C)C)cc2)NC(=O)[C@@H]2C[C@@H](O)CN2C(=O)[C@H]([C@H](C)O)NC1=O (stereo not given in full) |  |  | 1 | 64 | 1 | 25 | 1 | 1 | 
